Test results published in ChEMBL document CHEMBL4007430, “Synthesis and Cytostatic and Antiviral Profiling of Thieno-Fused 7-Deazapurine Ribonucleosides” (J Med Chem, 2017).

Legend:
BJ = test: Cytotoxicity against human BJ cells assessed as cell growth inhibition after 72 hrs by MTS assay; format: cell-based
Method in brief: (§1)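 Cells were exposed to compound for 3 days, then stained with MTS as a quantitative metabolic read-out. IC50 is the concentration that inhibits cell growth by 50%.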

MRC5 = test: Cytotoxicity against human MRC5 cells assessed as cell growth inhibition after 72 hrs by MTS assay; format: cell-based; settings: MRC5, 72 h; method in brief: as §1
[1] = Cytotoxicity against mrp-1/mdr-1 overexpressing human CEM-DNR-bulk cells assessed as cell growth inhibition after 72 hrs by MTS assay; format: functional, cell-based
Method in brief: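 Cells were exposed to compound for 3 days, then stained with MTS as a quantitative metabolic read-out.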

HCT-116 [2] = test: Cytotoxicity against human HCT116 cells assessed as cell growth inhibition after 72 hrs by MTS assay; format: functional, cell-based; settings: HCT-116, 72 h; method in brief: as §1
HCT-116 [3] = test: Cytotoxicity against p53 deficient human HCT116 cells assessed as cell growth inhibition after 72 hrs by MTS assay; format: functional, cell-based; settings: HCT-116, 72 h; method in brief: as §1
K562 = test: Cytotoxicity against human K562 cells assessed as cell growth inhibition after 72 hrs by MTS assay; format: functional, cell-based; settings: K562, 72 h; method in brief: as §1
[4] = Cytotoxicity against human K562-TAX cells assessed as cell growth inhibition after 72 hrs by MTS assay; format: functional, cell-based; method in brief: as §1
U2OS = test: Cytotoxicity against human U2OS cells assessed as cell growth inhibition after 72 hrs by MTS assay; format: functional, cell-based
HL-60 = test: Cytotoxicity against human HL60 cells assessed as reduction in cell viability after 72 hrs by XTT assay; format: functional, cell-based; settings: HL-60, 72 h
Method in brief: (§2)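 Cells were incubated with compound for 3 days. Viability was then measured with the XTT tetrazolium assay.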

HepG2 = test: Cytotoxicity against human HepG2 cells assessed as reduction in cell viability after 72 hrs by XTT assay; format: functional, cell-based; settings: HepG2, 72 h; method in brief: as §2
HeLa S3 = test: Cytotoxicity against human HeLaS3 cells assessed as reduction in cell viability after 72 hrs by XTT assay; format: functional, cell-based; settings: HeLa S3, 72 h; method in brief: as §2
A549 = test: Cytotoxicity against human A549 cells assessed as cell growth inhibition after 72 hrs by MTS assay; format: functional, cell-based; settings: A549, 72 h; method in brief: as §1
Adenosine kinase [5] = biological target: T1, Adenosine kinase (Homo sapiens, UniProt P55263); test: Drug metabolism in human BJ cells assessed as ADK-mediated 4-(Methylsulfanyl)-8-(beta-D-ribofuranosyl)-8H-thieno[2, 3:4,5]-pyrrolo[2,3-d]pyrimidine-5-O-monophosphate Sodium Salt formation per 5 x10^5 cells at 1 umol/L after 1 hr by UPLC-MS/MS analysis; format: ADME, cell-based; settings: 1 µM
T1 sequence (P55263 whole entry): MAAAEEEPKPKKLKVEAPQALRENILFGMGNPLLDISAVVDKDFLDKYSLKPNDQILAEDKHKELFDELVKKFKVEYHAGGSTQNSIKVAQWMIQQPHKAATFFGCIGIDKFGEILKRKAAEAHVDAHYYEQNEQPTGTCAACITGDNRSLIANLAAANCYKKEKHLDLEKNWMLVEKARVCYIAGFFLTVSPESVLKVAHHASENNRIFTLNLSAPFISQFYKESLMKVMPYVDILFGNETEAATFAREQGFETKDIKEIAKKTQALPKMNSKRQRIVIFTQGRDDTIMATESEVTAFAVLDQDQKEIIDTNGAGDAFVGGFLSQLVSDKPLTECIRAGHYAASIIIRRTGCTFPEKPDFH

Adenosine kinase [6] = biological target: T1, Adenosine kinase; test: Drug metabolism in human HCT116 cells assessed as ADK-mediated 4-(Methylsulfanyl)-8-(beta-D-ribofuranosyl)-8H-thieno[2, 3:4,5]-pyrrolo[2,3-d]pyrimidine-5-O-monophosphate Sodium Salt formation per 5 x10^5 cells at 1 umol/L after 1 hr by UPLC-MS/MS analysis; format: ADME, cell-based; settings: 1 µM
Adenosine kinase [7] = biological target: T1, Adenosine kinase; test: Drug metabolism in human BJ cells assessed as ADK-mediated 4-(Methylsulfanyl)-8-(beta-D-ribofuranosyl)-8H-thieno[2, 3:4,5]-pyrrolo[2,3-d]pyrimidine-5-O-monophosphate Sodium Salt formation per 5 x10^5 cells at 1 umol/L after 3 hrs by UPLC-MS/MS analysis; format: ADME, cell-based; settings: 1 µM
Adenosine kinase [8] = biological target: T1, Adenosine kinase; test: Drug metabolism in human HCT116 cells assessed as ADK-mediated 4-(Methylsulfanyl)-8-(beta-D-ribofuranosyl)-8H-thieno[2, 3:4,5]-pyrrolo[2,3-d]pyrimidine-5-O-monophosphate Sodium Salt formation per 5 x10^5 cells at 1 umol/L after 3 hrs by UPLC-MS/MS analysis; format: ADME, cell-based; settings: 1 µM
Adenosine kinase [9] = biological target: T1, Adenosine kinase; test: Drug metabolism in human BJ cells assessed as ADK-mediated 4-(Methylsulfanyl)-8-(beta-D-ribofuranosyl)-8H-thieno[2, 3:4,5]-pyrrolo[2,3-d]pyrimidine-5-O-monophosphate Sodium Salt formation per 5 x10^5 cells at 10 umol/L after 1 hr by UPLC-MS/MS analysis; format: ADME, cell-based; settings: 10 µM
Adenosine kinase [10] = biological target: T1, Adenosine kinase; test: Drug metabolism in human HCT116 cells assessed as ADK-mediated 4-(Methylsulfanyl)-8-(beta-D-ribofuranosyl)-8H-thieno[2, 3:4,5]-pyrrolo[2,3-d]pyrimidine-5-O-monophosphate Sodium Salt formation per 5 x10^5 cells at 10 umol/L after 1 hr by UPLC-MS/MS analysis; format: ADME, cell-based; settings: 10 µM
Adenosine kinase [11] = biological target: T1, Adenosine kinase; test: Drug metabolism in human BJ cells assessed as ADK-mediated 4-(Methylsulfanyl)-8-(beta-D-ribofuranosyl)-8H-thieno[2, 3:4,5]-pyrrolo[2,3-d]pyrimidine-5-O-monophosphate Sodium Salt formation per 5 x10^5 cells at 10 umol/L after 3 hrs by UPLC-MS/MS analysis; format: ADME, cell-based; settings: 10 µM
Adenosine kinase [12] = biological target: T1, Adenosine kinase; test: Drug metabolism in human HCT116 cells assessed as ADK-mediated 4-(Methylsulfanyl)-8-(beta-D-ribofuranosyl)-8H-thieno[2, 3:4,5]-pyrrolo[2,3-d]pyrimidine-5-O-monophosphate Sodium Salt formation per 5 x10^5 cells at 10 umol/L after 3 hrs by UPLC-MS/MS analysis; format: ADME, cell-based; settings: 10 µM
Adenosine kinase [13] = biological target: T1, Adenosine kinase; test: Drug level in human BJ cells assessed as ADK-mediated compound formation treated with 4-(Methylsulfanyl)-8-(beta-D-ribofuranosyl)-8H-thieno[2',3':4,5]-pyrrolo[2,3-d]pyrimidine at 1 umol/L after 1 hr by UPLC-MS/MS analysis; format: ADME, cell-based
Adenosine kinase [14] = biological target: T1, Adenosine kinase; test: Drug level in human BJ cells assessed as ADK-mediated compound formation treated with 4-(Methylsulfanyl)-8-(beta-D-ribofuranosyl)-8H-thieno[2',3':4,5]-pyrrolo[2,3-d]pyrimidine at 1 umol/L after 3 hrs by UPLC-MS/MS analysis; format: ADME, cell-based
Adenosine kinase [15] = biological target: T1, Adenosine kinase; test: Drug level in human BJ cells assessed as ADK-mediated compound formation treated with 4-(Methylsulfanyl)-8-(beta-D-ribofuranosyl)-8H-thieno[2',3':4,5]-pyrrolo[2,3-d]pyrimidine at 10 umol/L after 1 hr by UPLC-MS/MS analysis; format: ADME, cell-based
Adenosine kinase [16] = biological target: T1, Adenosine kinase; test: Drug level in human BJ cells assessed as ADK-mediated compound formation treated with 4-(Methylsulfanyl)-8-(beta-D-ribofuranosyl)-8H-thieno[2',3':4,5]-pyrrolo[2,3-d]pyrimidine at 10 umol/L after 3 hrs by UPLC-MS/MS analysis; format: ADME, cell-based
Adenosine kinase [17] = biological target: T1, Adenosine kinase; test: Drug level in human HCT116 cells assessed as ADK-mediated compound formation treated with 4-(Methylsulfanyl)-8-(beta-D-ribofuranosyl)-8H-thieno[2',3':4,5]-pyrrolo[2,3-d]pyrimidine at 1 umol/L after 1 hr by UPLC-MS/MS analysis; format: ADME, cell-based
Adenosine kinase [18] = biological target: T1, Adenosine kinase; test: Drug level in human HCT116 cells assessed as ADK-mediated compound formation treated with 4-(Methylsulfanyl)-8-(beta-D-ribofuranosyl)-8H-thieno[2',3':4,5]-pyrrolo[2,3-d]pyrimidine at 1 umol/L after 3 hrs by UPLC-MS/MS analysis; format: ADME, cell-based
Adenosine kinase [19] = biological target: T1, Adenosine kinase; test: Drug level in human HCT116 cells assessed as ADK-mediated compound formation treated with 4-(Methylsulfanyl)-8-(beta-D-ribofuranosyl)-8H-thieno[2',3':4,5]-pyrrolo[2,3-d]pyrimidine at 10 umol/L after 1 hr by UPLC-MS/MS analysis; format: ADME, cell-based
Adenosine kinase [20] = biological target: T1, Adenosine kinase; test: Drug level in human HCT116 cells assessed as ADK-mediated compound formation treated with 4-(Methylsulfanyl)-8-(beta-D-ribofuranosyl)-8H-thieno[2',3':4,5]-pyrrolo[2,3-d]pyrimidine at 10 umol/L after 3 hrs by UPLC-MS/MS analysis; format: ADME, cell-based
Adenosine kinase [21] = biological target: T1, Adenosine kinase; test: Drug level assessed as human ADK-mediated compound formation treated with 4-(Methylsulfanyl)-8-(beta-D-ribofuranosyl)-8H-thieno[2',3':4,5]-pyrrolo[2,3-d]pyrimidine at 50 uM after 30 mins by HPLC analysis; format: ADME; settings: 0.5 h
CCRF-CEM = test: Cytotoxicity against human CCRF-CEM cells assessed as cell growth inhibition after 72 hrs by MTS assay

With `CSc1ncnc2c1c1sccc1n2[C@@H]1O[C@H](COP(=O)([O-])O)[C@@H](O)[C@H]1O.[Na+]` the IC50 (BJ) was 640 nM, the IC50 (MRC5) was greater than 50000 nM and the IC50 [1] was 47600 nM. For the same molecule, the IC50 (HCT-116 [2]) was 110 nM, the IC50 (HCT-116 [3]) was 130 nM and the IC50 (K562) was 390 nM. For the same molecule, the IC50 [4] was greater than 50000 nM, the IC50 (U2OS) was 9890 nM and the IC50 (HL-60) was 340 nM. It also gave an IC50 (HepG2) of 540 nM, an IC50 (HeLa S3) of 9610 nM and an IC50 (A549) greater than 50000 nM. For the same molecule, the Drug metabolism (Adenosine kinase [5]) was 19751.3 pmol, the Drug metabolism (Adenosine kinase [6]) was 4124 pmol and the Drug metabolism (Adenosine kinase [7]) was 27253.4 pmol. It also gave a Drug metabolism (Adenosine kinase [8]) of 5737.8 pmol, a Drug metabolism (Adenosine kinase [9]) of 62703.9 pmol and a Drug metabolism (Adenosine kinase [10]) of 6108.2 pmol. The Drug metabolism (Adenosine kinase [11]) was 65894.4 pmol, the Drug metabolism (Adenosine kinase [12]) was 15246.3 pmol and the Drug metabolism (Adenosine kinase [13]) was “Metabolite_Detected”. For the same molecule, the Drug metabolism (Adenosine kinase [14]) was “Metabolite_Detected”, the Drug metabolism (Adenosine kinase [15]) was “Metabolite_Detected” and the Drug metabolism (Adenosine kinase [16]) was “Metabolite_Detected”. The Drug metabolism (Adenosine kinase [17]) was “Metabolite_Detected”, the Drug metabolism (Adenosine kinase [18]) was “Metabolite_Detected” and the Drug metabolism (Adenosine kinase [19]) was “Metabolite_Detected”. For the same molecule, the Drug metabolism (Adenosine kinase [20]) was “Metabolite_Detected”, the Drug metabolism (Adenosine kinase [21]) was “Metabolite_Detected” and the IC50 (CCRF-CEM) was 200 nM.
